Results: ChEMBL document CHEMBL2331535, “Discovery and Biological Profiling of Potent and Selective mTOR Inhibitor GDC-0349” (ACS Med Chem Lett, 2013)
Values belong to the molecule of their own block, whether it stands above or below them. Calls of active or inactive are those of the source. No cut-off for these calls is given here.

Key:
[1] = In vivo clearance in mouse; assay type: ADME, organism-based
[2] = test system: PC-3; test: Antiproliferative activity against PTEN-null human PC3 cells; assay type: functional, cell-based
Outline: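 PC3 prostate cancer cells (PTEN loss, PI3K-AKT-mTOR pathway activated) used for the antiproliferation assay. Activity is expressed as EC50 in nM.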

[3] = target: Cytochrome P450 3A4 (Homo sapiens, UniProt P08684); test: Time-dependent inhibition of CYP3A4 in human liver microsome using midazolam as substrate by TDI shift assay; assay type: ADME, microsomes
Sequence of Cytochrome P450 3A4 (P08684 whole entry): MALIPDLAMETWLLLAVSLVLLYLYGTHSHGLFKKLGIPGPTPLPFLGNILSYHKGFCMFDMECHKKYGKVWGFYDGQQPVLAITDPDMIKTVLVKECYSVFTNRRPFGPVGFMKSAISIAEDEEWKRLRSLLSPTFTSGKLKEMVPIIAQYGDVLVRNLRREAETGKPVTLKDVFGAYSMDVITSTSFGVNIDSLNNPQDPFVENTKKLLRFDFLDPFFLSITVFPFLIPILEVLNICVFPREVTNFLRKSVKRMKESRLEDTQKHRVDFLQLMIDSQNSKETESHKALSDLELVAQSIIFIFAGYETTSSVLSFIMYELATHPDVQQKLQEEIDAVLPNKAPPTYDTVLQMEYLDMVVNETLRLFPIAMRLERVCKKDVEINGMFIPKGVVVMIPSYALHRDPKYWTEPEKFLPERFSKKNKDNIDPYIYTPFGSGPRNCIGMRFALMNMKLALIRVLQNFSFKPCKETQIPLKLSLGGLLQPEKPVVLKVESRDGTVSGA
Outline: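 CYP3A4 time-dependent inhibition shift assay in human liver microsomes with NADPH cofactor and midazolam as probe substrate. The compound was preincubated for 30 min and compared with no preincubation. A left shift of the CYP activity curve after preincubation designates the compound TDI positive.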

[4] = Dissociation constant, pKa of the compound; assay type: physicochemical
[5] = test system: Mus musculus; test: Toxicity in NCR nude mouse xenografted with human PI3K-mutant MCF7-neo/Her2 cells assessed as body weight changes up to 80 mg/kg, po qd for 14-21 days; assay type: organism-based; set-up: dose 80 mg/kg, route oral; conditions: in vivo
Outline: (§1)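 MCF7-neo/Her2 (PI3K-mutant) breast cancer xenografts in athymic mice. Compound given orally once daily at 10, 20, 30, 40, 50, 60, 70 and 80 mg/kg QD, with a vehicle group (0 mg/kg). Tumor growth inhibition was tracked, and body weight change was monitored up to the highest dose.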

[6] = Antitumor activity against PI3K-mutant human MCF7-neo/Her2 cells xenografted in po dosed NCR nude mouse assessed as tumor growth inhibition at maximum tolerated dose administered qd for 14-21 days; assay type: functional
Outline: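 Athymic mice bearing MCF7-neo/Her2 breast tumour xenografts (PI3K-mutant) were given the drug orally once daily at 10, 20, 30, 40, 50, 60, 70 or 80 mg/kg, with a vehicle (0 mg/kg) group. Read-out was tumour growth inhibition across the dose range, with body weight change also tracked.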

[7] = test system: Plasma; test: Free plasma clearance in mouse; assay type: ADME, cell-free
[8] = test system: Plasma; test: Free plasma clearance in rat; assay type: ADME, cell-free
[9] = test system: Homo sapiens; test: Decrease in phosphorylated 4-EBP1 level in PI3K-mutant human MCF7-neo/Her2 cells xenografted in NCR nude mouse at 25 to 100 mg/kg, po; assay type: functional, organism-based
[10] = test system: PC-3; test: Antitumor activity against PTEN-null human PC3 cells xenografted in po dosed NCR nude mouse assessed as tumor growth inhibition administered qd for 14-21 days; assay type: functional, organism-based
[11] = test system: A549; test: Antitumor activity against KRas mutant, LKB1 deficient human A549 cells xenografted in po dosed mouse assessed as delay in tumor growth administered qd in presence of MEK inhibitor, GDC-0973; assay type: functional, organism-based
[12] = test system: Homo sapiens; test: Antitumor activity against PI3K-mutant human MCF7-neo/Her2 cells xenografted in po dosed NCR nude mouse assessed as tumor growth inhibition administered qd for 14-21 days; assay type: functional, organism-based; outline: as §1
[13] = test system: 786-0; test: Antitumor activity against VHL mutant human 786-0 cells xenografted in po dosed nu/nu mouse assessed as tumor growth inhibition administered qd for 14-21 days; assay type: functional, organism-based
[14] = test system: Homo sapiens; test: Decrease in phosphorylation of Akt at Ser473 in PI3K-mutant human MCF7-neo/Her2 cells xenografted in NCR nude mouse at 25 to 100 mg/kg, po; assay type: functional, organism-based
[15] = test system: A549; test: Antitumor activity against KRas mutant, LKB1 deficient human A549 cells xenografted in mouse assessed as tumor growth inhibition at 5 to 30 mg/kg, po qd; assay type: functional, organism-based
[16] = test system: Homo sapiens; test: Antitumor activity against PI3K-mutant human MCF7-neo/Her2 cells xenografted in po dosed NCR nude mouse assessed as tumor growth inhibition administered once daily for 14-21 days
[17] = test system: Mus musculus; test: Toxicity in po dosed mouse xenografted with KRas mutant, LKB1 deficient human A549 cells assessed as body weight changes administered qd in presence of MEK inhibitor, GDC-0973; assay type: organism-based; conditions: in vivo

- clearance [1]: 78 mL/min/kg
- EC50 [2]: 25 nM
Structure (SMILES): C[C@H]1COCCN1c1nc(-c2ccc(Nc3nccc(=O)[nH]3)cc2)nc2c1CCN(c1ncccn1)C2

- CL free [7]: 1818 mL/min/kg
- EC50 [2]: 147 nM
- CL free [8]: 1538 mL/min/kg
Structure (SMILES): CCNC(=O)Nc1ccc(-c2nc3c(c(N4CCOC[C@@H]4C)n2)CCN(c2ncccn2)C3)cc1

- IC50 [3]: 1400 nM
Structure (SMILES): CCNC(=O)Nc1ccc(-c2nc3c(c(N4CCOC[C@@H]4C)n2)CCN(c2ncc(F)cn2)C3)cc1

- IC50 [3]: > 10000 nM
Structure (SMILES): CCNC(=O)Nc1ccc(-c2nc3c(c(N4CCOC[C@@H]4C)n2)CCN(c2nccn2C)C3)cc1

- EC50 [2]: 310 nM
Structure (SMILES): CCNC(=O)Nc1ccc(-c2nc3c(c(N4CCOCC4)n2)CCN(c2ncccn2)C3)cc1

- EC50 [2]: 139 nM
Structure (SMILES): C[C@H]1COCCN1c1nc(-c2ccc(Nc3nn(C)c(=O)[nH]3)cc2)nc2c1CCN(c1ncccn1)C2

- EC50 [2]: 667 nM
Structure (SMILES): CCNc1c(Nc2ccc(-c3nc4c(c(N5CCOC[C@@H]5C)n3)CCN(c3ncccn3)C4)cc2)c(=O)c1=O

- EC50 [2]: 1300 nM
Structure (SMILES): O=c1cccc(Nc2ccc(-c3nc4c(c(N5CCOCC5)n3)CCN(c3ncccn3)C4)cc2)[nH]1

The next lines start with the molecule.

Structure (SMILES): CCNC(=O)Nc1ccc(-c2nc3c(c(N4CCOC[C@@H]4C)n2)CCN(c2cc(C)ncn2)C3)cc1
- IC50 [3]: 8400 nM

Structure (SMILES): CCNC(=O)Nc1ccc(-c2nc3c(c(N4CCOC[C@@H]4C)n2)CCN(C(C)C)C3)cc1
- pKa [4]: 7.6
- IC50 [3]: > 10000 nM

Structure (SMILES): O=C(NCCF)Nc1ccc(-c2nc3c(c(N4CCOCC4)n2)CCN(c2ncccn2)C3)cc1
- EC50 [2]: 58 nM

Structure (SMILES): CCNC(=O)Nc1ccc(-c2nc3c(c(N4CCOC[C@@H]4C)n2)CCN(C2COC2)C3)cc1.CS(=O)(=O)O
- Activity [5]: < 10%
- TGI [6]: 99%

Structure (SMILES): CCNC(=O)Nc1ccc(-c2nc3c(c(N4CCOC[C@@H]4C)n2)CCN(C2COC2)C3)cc1
- inhibition [9]: Active
- TGI [10]: Active
- TGI [11]: Active
- inhibition [12]: Dose-dependent effect
- TGI [13]: Active
- inhibition [14]: Active
- TGI [15]: Active
- TGI [16]: Active

Structure (SMILES): CCNC(=O)Nc1ccc(-c2nc3c(c(N4CCOC[C@@H]4C)n2)CCN(c2ccnc(C)n2)C3)cc1
- IC50 [3]: 3300 nM

Structure (SMILES): CCNC(=O)Nc1ccc(-c2nc3c(c(N4CCOC[C@@H]4C)n2)CCN(C2COC2)C3)cc1 [RG-7603]
- pKa [4]: 5
- CL free [7]: 100 mL/min/kg
- Activity [17]: Non-toxic
- CL free [8]: 171 mL/min/kg

Structure (SMILES): CS(=O)(=O)N1CCN(Cc2cc3nc(-c4cccc5[nH]ncc45)nc(N4CCOCC4)c3s2)CC1 [PICTILISIB]
- Activity [17]: Non-toxic
- TGI [11]: Active
- TGI [15]: Active
